Screening results from PubChem.
SUMO Mot1 rescue: blocks SUMOylation pathway, rescuing yeast Mot1-301 growth; 320,000 tested, 1% active; growth rescue, % at 18.8 µM; S. cerevisiae Mot1-301 growth rescue, ATP luminescence, 38.5C; percent above DMSO median, 100 means doubled;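 active means every valid replicate shows activation above 250% relative to neutral control wells; inactive means the rest, any valid replicate at or below 250%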;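 further: OY570 slx delta 5 strain wells were the positive control but not used for scaling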
T cruzi repl: blocks replication of Trypanosoma cruzi; T. cruzi beta-gal in NIH3T3, luminescence, 90 h; inhibition, % (test concentration not listed); AID 1885; 300,000 tested, 1.4% active;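 active means mean inhibition across valid replicates above about 55%, limit read from the data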;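 further: signal also drops with host cell toxicity which is not excluded here; 0% = plate median of DMSO wells and 100% = zero luminescence signal; higher percent means less beta-gal luminescence so fewer parasites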
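System – NIH/3T3 host cells with β-galactosidase reporter T. cruzi · Doses – single 50 nL compound addition per well in DMSO · Reagent – 5000 T. cruzi trypomastigotes/well · Medium – Low-serum DMEM with 2% FBS · Timing – ≥90 h infection period, 3 h prior cell attachment · Evaluation – parasite load inhibition, % · Technique – GalScreen luminescence, 60 min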
Efflux pump mplx: blocks antifungal efflux pumps in multiplex yeast assay; S. cerevisiae Candida pump triplex, Nile Red efflux; AID 485275; inhibition, % at 10 µM; 330,000 tested, 0.44% active;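 active means plate passing quality check with inhibition over a set limit, or well fluorescence over plate mean plus 4 SD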;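 further: Nile Red retained in pooled yeast measured as flow cytometry median fluorescence; 0% = buffer negative control and 100% = Enniatin B positive control; higher means more Nile Red kept so more efflux inhibition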
CSC inhib: cancer stem cell inhibition; cancer stem cell-like cells viability, luminescence; inhibition, % at 7.5 µM; 300,000 tested, 1.1% active; AID 2717; in the data active means inhibition above about 75%; tested in HMLE shEcad cells
WT yeast gro inh: growth inhibition of WT yeast, mitochondrial fusion screen; mitochondrial fusion phenotypic screen, WT strain; inhibition, % at 10 µM; 190,000 tested, 2.1% active; AID 1362; in the data active means inhibition above about 58%; tested in S. cerevisiae
Beta apoptosis: beta cell apoptosis inhibition; INS-1E cytokine-induced death, ATP luminescence, 48 h; percent of positive-control rescue, neutral wells zero; protection from apoptosis, % (test concentration not listed); 300,000 tested, 0.8% active;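 active means Every replicate reaches about 75%, or at least half do and their mean reaches it too, limit read from the data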;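 further: 0% = cytokine-treated negative control wells and 100% = positive control rescue; higher means more ATP so stronger rescue from cytokine killing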
* = called active by the depositor; . = not tested or not shown; + = active, no number. Most compounds without a hit are left out; they make up all but 4.8% or so of the library.

SMILES	SUMO Mot1 rescue	T cruzi repl	Efflux pump mplx	CSC inhib	WT yeast gro inh	Beta apoptosis
O=C(CNc1ccc2ccccc2c1)NNC1=NCCC1	-11.3	0.5	0.0	-5.0	16.9	1.2
CC1=NN(c2ccccc2)C(=O)/C1=C/c1cc2cc(C)ccc2nc1N1CCCCC1	21.0	-4.4	-0.2	61.4	71.1*	.
Cc1cccc2c(CC(=O)Nc3ccccc3)noc12	11.6	5.9	0.1	-3.9	-6.7	-1.8
CC(C)=CCc1cc2c(=O)c3c(O)c4c(cc3oc2c(O)c1O)OC(C)C4(C)C (configuration not stated)	-11.2	67.1*	0.1	4.9	.	109.1*
CC(C)(C)[C@H]1C=C(C(=O)N2CCN(Cc3ccc4c(c3)OCO4)CC2)O[C@@H](OCc2ccc(CO)cc2)C1	2.8	46.0	.	5.2	96.8*	-8.0
O=C(NCc1ccco1)/C(=C/c1ccccc1F)NC(=O)c1ccccc1	-3.2	-14.0	0.0	4.7	.	-9.5
CC12CN3CC(C)(CN(C1)C3c1ccc3c(c1)OCO3)C2O (configuration not stated)	+	11.7	0.1	-13.0	.	-4.0
CCC(C)CCN1C(N(C)C)=NC[C@@H]1C (some centres not stated)	317.7*	.	0.2	-8.3	.	-4.0
CCC[C@@H](CN[C@@H](CNC)C(C)C)NCCCCc1ccccc1	0.9	-24.1	0.0	23.1	.	10.3
CC(=O)C(N=Nc1ccccc1)(Sc1nnc(-c2ccccc2)n1-c1ccccc1)C(C)=O	-9.5	24.7	0.1	30.2	78.5*	1.8
O=C(O)c1ccc(-c2nnc(-c3ccccc3)o2)cc1	-33.3	-1.3	-0.1	30.9	.	13.8
CCOC(=O)C1CCN(C(=O)c2c(-c3c(Cl)cccc3Cl)noc2C)CC1	476.0	-9.8	0.4	2.8	12.8	-5.6
O=C(CCC1CCCN(Cc2ccc3c(c2)OCCO3)C1)NCc1ccc(F)c(F)c1 (configuration not stated)	66.2	61.8*	0.0	-4.0	4.0	-3.5
Cc1ccc(-c2cc(C(F)F)nc(NCc3cccnc3)n2)cc1	13.5	59.8*	0.1	16.2	20.4	8.4
COC(=O)c1c(NC(=O)CN2CCC3(O)CCCCC3C2c2ccccc2OC)sc(C)c1C (configuration not stated)	-6.6	17.7	0.3	-16.4	73.3*	5.9
CCC(C)Oc1cc(-c2ccnc(Nc3cccc(Cl)c3)n2)ccn1 (configuration not stated)	3.3	56.7*	-0.1	-6.5	.	-7.8
CCCCC(=O)Nc1nc2c(s1)COc1ccccc1-2	-7.3	14.2	0.0	.	.	-2.6
CCC(CC)C(=O)OCC(=O)NC12CC3CC(CC(C3)C1)C2	-21.3	.	-0.1	-7.7	-16.3	-0.9
OCCC1CN(Cc2ccc3cccc(F)c3n2)CCN1Cc1ccccc1 (configuration not stated)	10.1	11.3	-0.1	2.7	.	.
Cn1nc([N+](=O)[O-])nc1Oc1ccccc1F	286.1	74.1*	0.1	.	-0.9	-0.7
Cc1ccc(SCC(=O)N2N=CCC2c2ccccc2)cc1 (configuration not stated)	-6.7	4.6	-0.1	-6.5	28.9	-5.8
O=c1[nH]c(/C=C/c2ccccc2Cl)nc2ccccc12	20.7	-4.1	0.0	.	.	.
Cc1ccc(-c2c[n+](CC(=O)Nc3c(C)cccc3C)c3n2CCC3)cc1	-6.7	-12.7	0.3	5.4	.	-4.8
O=C(NC1CCS(=O)(=O)C1)c1ccc(-c2ccc(Br)cc2)o1 (configuration not stated)	189.9	18.6	0.0	0.5	82.1*	-7.2
CCS(=O)(=O)c1ccc(O)c(NC(=O)NC2CCCCC2)c1	-25.8	-7.7	0.1	-10.1	.	1.5
SMILES	SUMO Mot1 rescue	T cruzi repl	Efflux pump mplx	CSC inhib	WT yeast gro inh	Beta apoptosis
CN(c1ccccc1)S(=O)(=O)c1ccc(C(=O)Nc2nnc(-c3ccco3)o2)cc1	39.5	-8.4	0.7	66.7	10.0	-1.6
CC(C)(C)c1cc(CSC(=S)NC2CCS(=O)(=O)C2)c(Br)c(C(C)(C)C)c1 (configuration not stated)	20.5	0.5	0.1	97.4*	36.6	-39.7
COc1cc(CCCN2C(=S)NC[C@@H]2c2ccccc2)cc(OC)c1OC	-11.9	5.5	0.0	-4.5	10.9	-8.4
Cc1ccc2nc(SCC(=O)N3CCC(C)CC3)nc(=O)n2c1	-1.8	-6.0	-0.1	1.2	.	3.3
Cc1ccc(N/N=C2\CC(=O)c3ccccc32)cc1Cl	140.9	3.4	0.0	76.8*	39.9	31.2
CCSc1nnc2nc(C)cc(C)n12	300.2	-4.6	0.0	-9.0	0.2	-4.0
COc1ccc(Br)cc1C(=O)NC(=S)Nc1c(C)n(C)n(-c2ccccc2)c1=O	5.7	-0.8	0.1	-3.2	.	5.3
O=C(N/N=C/c1cc(Cl)ccc1O)c1ccccc1Br	-15.8	18.3	0.0	20.8	3.8	109.5*
O=C(NC1CC1)c1ccc2c(c1)C1C3CCC(C3)C1C(c1ccccc1)N2 (configuration not stated)	-25.4	14.6	0.5	9.6	71.2*	0.8
CCOC(=O)C(CC)(CC)C(=O)/C=C/c1cccc(Br)c1	86.6	42.3	0.1	-6.7	.	8.2
O=C(N1CCCCC1)N1CCN(S(=O)(=O)c2ccccc2)CC1	4.8	-15.8	0.0	-2.3	.	-3.7
c1ccc(CNc2nc(-c3ccccc3)nc3ccccc23)cc1	89.9	25.9	0.0	38.0	.	.
Cc1cc(C)c(NC(=O)c2cc3c(nc4sccn43)s2)c(C)c1	-2.6	-11.6	0.0	0.9	74.9*	7.9
O=C(Nc1ccc(Cl)cc1)c1ccc2c(c1)OCO2	7.7	-11.6	0.0	.	80.0*	-0.4
Cn1nc(C(=O)NNC(=O)C2CSC3(C)CCC(=O)N23)c2ccccc2c1=O (configuration not stated)	-0.6	-14.5	0.0	-8.4	.	-4.5
OCC[C@H]1C[C@@H](O)[C@H](O)[C@@]2(Cc3ccccc3O2)O1	-9.6	.	0.0	5.3	.	0.6
CCN(CC)CCN(C(=O)C1=COCCO1)c1nc2cc3c(cc2s1)OCO3	8.6	42.6	0.2	-11.3	-4.4	-2.0
Cc1ccc(S(=O)(=O)NCCn2cnc([N+](=O)[O-])n2)cc1	20.0	59.8*	-0.1	6.1	.	3.7
CCCCCCCCCCCCCCCC[N+](C)(C)CC	47.8	35.5	1.8*	101.2*	.	116.8*
CC(C)(C)c1ccc(/C=N/Nc2ccc(C(=O)O)cc2)cc1	-8.5	6.9	-0.1	1.1	13.6	-15.2
CCN(Cc1nc2ccccc2n1C)c1ccccc1	-6.1	-19.9	0.0	-12.9	.	-1.2
COc1ccc(CCNc2ccc(C(=O)O)cc2[N+](=O)[O-])cc1OC	30.3	4.0	-0.2	-10.0	-10.7	1.5
